Source: ChEMBL document CHEMBL3627632, “Novel 1,4-naphthoquinone-based sulfonamides: Synthesis, QSAR, anticancer and antimalarial studies” (Eur J Med Chem, 2015)

What was measured:
HepG2 = assay: Cytotoxicity against human HepG2 cells after 48 hrs by MTT assay; type: functional, cell-based; details: HepG2, 48 h
Summary of the method: (§1)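 Adherent cells seeded at 10,000-20,000 per well and preincubated 24 h at 37 °C, 5% CO2. Serial dilutions of compound added in an equal volume of medium, DMSO as negative control, then 48 h further incubation. Surviving cells measured by MTT. IC50 is the concentration giving 50% growth inhibition relative to the DMSO control.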

[1] = Cytotoxicity against HuCCa1 cells after 48 hrs by MTT assay; type: functional, cell-based; details: Homo sapiens, HuCC-A1, 48 h; summary of the method: as §1
Vero = assay: Cytotoxicity against African green monkey Vero cells after 4 days by GFP detection method; type: cell-based; details: Chlorocebus sabaeus, 96 h
Summary of the method: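 Vero cells stably transfected with pEGFP-N1, kept in MEM with 10% heat-inactivated FBS, 2 mM L-glutamine, 1 mM pyruvate, 0.8 mg/mL geneticin at 37 °C, 5% CO2. Cells at 3.3 × 10^4 cells/mL added to compounds prediluted in 0.5% DMSO, 384-well, 4 days. GFP fluorescence read at ex 485/em 535 nm, day-0 background subtracted. IC50 from 6-point 3-fold dilution curves.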

A549 = assay: Cytotoxicity against human A549 cells after 48 hrs by MTT assay; type: functional, cell-based; details: A549, 48 h
Summary of the method: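 Adherent cells seeded at 10,000-20,000 per well and preincubated 24 h at 37 °C, 5% CO2. Serial dilutions of compound added in an equal volume of medium, DMSO as negative control, then 48 h further incubation. Surviving cells measured by MTT.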

[2] = Cytotoxicity against human MOLT3 cells after 48 hrs by XTT assay; type: functional, cell-based; details: MOLT-3, 48 h
Summary of the method: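 Suspension MOLT-3 cells seeded at 10,000-20,000 per well and preincubated 24 h at 37 °C, 5% CO2. Compound serial dilutions added in an equal volume of medium, DMSO as negative control, then 48 h. Surviving cells measured by XTT. IC50 is the concentration inhibiting growth 50% relative to the DMSO control.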

Plasmodium falciparum = assay: Antimalarial activity against multidrug-resistant Plasmodium falciparum K1 infected in human erythrocytes after 48 hrs by [3H]hypoxanthine incorporation assay; type: functional, organism-based
Summary of the method: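 K1 parasites kept in RPMI 1640 with 20 mM HEPES, 32 mM NaHCO3, 10% human serum and 3% erythrocytes, at 37 °C under 3% CO2. Ring-stage culture (1.5% haematocrit, 1% parasitemia) was exposed to compound for 24 h at 0.1% DMSO final. 0.5 µCi [3H]hypoxanthine was then added for a further 24 h. Incorporation was scintillation-counted, and growth was expressed as treated/untreated cpm ×100.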

[3] = Plasmodium falciparum, K1, read-out: IC50

Compound: O=C1C(Cl)=C(Nc2ccc(S(=O)(=O)NCCc3ccccn3)cc2)C(=O)c2ccccc21
- IC50 (HepG2): 10.3 µM
- IC50 [1]: 5.88 µM
- IC50 (Vero): 99.9 µM
- IC50 (A549): 31.4 µM
- IC50 [2]: 1.37 µM
- IC50 (Plasmodium falciparum): Not Active

Compound: O=C1C(Cl)=C(Nc2ccc(S(=O)(=O)NCCc3ccccc3)cc2)C(=O)c2ccccc21
- IC50 (HepG2): 6.27 µM
- IC50 [1]: 4.93 µM
- IC50 (Vero): > 107 µM
- IC50 (A549): 11.2 µM
- IC50 [2]: 2.18 µM
- IC50 (Plasmodium falciparum): Not Active

Compound: COc1ccc(CCNS(=O)(=O)c2ccc(NC3=C(Cl)C(=O)c4ccccc4C3=O)cc2)cc1OC
- IC50 (HepG2): 6.07 µM
- IC50 [1]: 5.5 µM
- IC50 (Vero): 21.1 µM
- IC50 (A549): 13 µM
- IC50 [2]: 2.05 µM
- IC50 (Plasmodium falciparum; [3]): 9.96 µM

Compound: O=C1C(Cl)=C(Nc2ccc(S(=O)(=O)NCc3ccccn3)cc2)C(=O)c2ccccc21
- IC50 (HepG2): 3.3 µM
- IC50 [1]: 5 µM
- IC50 (Vero): 10.8 µM
- IC50 (A549): 5.88 µM
- IC50 [2]: 1.37 µM
- IC50 (Plasmodium falciparum): Not Active

Compound: O=C1C(Cl)=C(Nc2ccc(S(=O)(=O)N3CCc4ccccc4C3)cc2)C(=O)c2ccccc21
- IC50 (HepG2): 36.9 µM
- IC50 [1]: 57.8 µM
- IC50 (Vero): 20.3 µM
- IC50 (A549): 48.4 µM
- IC50 [2]: 8.56 µM
- IC50 (Plasmodium falciparum; [3]): 14.7 µM

Compound: COc1cc2c(cc1OC)CN(S(=O)(=O)c1ccc(NC3=C(Cl)C(=O)c4ccccc4C3=O)cc1)CC2
- IC50 (HepG2): 14.4 µM
- IC50 [1]: 5.21 µM
- IC50 (Vero): 0.944 µM
- IC50 (A549): 20.2 µM
- IC50 [2]: 1.73 µM
- IC50 (Plasmodium falciparum; [3]): 2.8 µM

Compound: O=C1C(Cl)=C(Nc2cccc(S(=O)(=O)NCCc3ccccn3)c2)C(=O)c2ccccc21
- IC50 (HepG2): 5.13 µM
- IC50 [1]: 5.77 µM
- IC50 (Vero): 20.2 µM
- IC50 (A549): 3.93 µM
- IC50 [2]: 2.2 µM
- IC50 (Plasmodium falciparum): Not Active

Compound: O=C1C(Cl)=C(Nc2cccc(S(=O)(=O)NCCc3ccccc3)c2)C(=O)c2ccccc21
- IC50 (HepG2): 12.8 µM
- IC50 [1]: 9.47 µM
- IC50 (Vero): 3.85 µM
- IC50 (A549): 31.1 µM
- IC50 [2]: 3.3 µM
- IC50 (Plasmodium falciparum; [3]): 6.3 µM

Compound: COc1ccc(CCNS(=O)(=O)c2cccc(NC3=C(Cl)C(=O)c4ccccc4C3=O)c2)cc1OC
- IC50 (HepG2): 9.49 µM
- IC50 [1]: 8.5 µM
- IC50 (Vero): 3.76 µM
- IC50 (A549): 27.2 µM
- IC50 [2]: 4.95 µM
- IC50 (Plasmodium falciparum; [3]): 10.1 µM

Compound: O=C1C(Cl)=C(Nc2cccc(S(=O)(=O)NCc3ccccn3)c2)C(=O)c2ccccc21
- IC50 (HepG2): 4.56 µM
- IC50 [1]: 3.66 µM
- IC50 (Vero): 2.82 µM
- IC50 (A549): 2.31 µM
- IC50 [2]: 2.38 µM
- IC50 (Plasmodium falciparum): Not Active

Compound: O=C1C(Cl)=C(Nc2cccc(S(=O)(=O)N3CCc4ccccc4C3)c2)C(=O)c2ccccc21
- IC50 (HepG2): 11 µM
- IC50 [1]: 6.08 µM
- IC50 (Vero): 4.2 µM
- IC50 (A549): 21.9 µM
- IC50 [2]: 1.92 µM
- IC50 (Plasmodium falciparum; [3]): 7.27 µM

Compound: COc1cc2c(cc1OC)CN(S(=O)(=O)c1cccc(NC3=C(Cl)C(=O)c4ccccc4C3=O)c1)CC2
- IC50 (HepG2): 43.3 µM
- IC50 [1]: 26.4 µM
- IC50 (Vero): 11.2 µM
- IC50 (A549): 63.1 µM
- IC50 [2]: 2.34 µM
- IC50 (Plasmodium falciparum; [3]): 8.79 µM

Compound: O[C@@H](c1cc(C(F)(F)F)nc2c(C(F)(F)F)cccc12)[C@H]1CCCCN1 (relative stereo) [(S,R)-MEFLOQUINE]
- IC50 (Plasmodium falciparum; [3]): 0.0269 µM

Compound: C[C@H]1[C@@H](O)O[C@@H]2O[C@@]3(C)CC[C@H]4[C@H](C)CC[C@@H]1[C@@]24OO3 [ARTENIMOL]
- IC50 (Plasmodium falciparum; [3]): 0.00142 µM

Compound: COc1cccc2c1C(=O)c1c(O)c3c(c(O)c1C2=O)C[C@@](O)(C(=O)CO)C[C@@H]3O[C@H]1C[C@H](N)[C@H](O)[C@H](C)O1 [DOXORUBICIN]
- IC50 [1]: 0.42 µM

Compound: Cc1c2ccncc2c(C)c2c1[nH]c1ccccc12 [ELLIPTECINE]
- IC50 (Vero): 4.05 µM

Compound: COc1cc([C@@H]2c3cc4c(cc3[C@@H](O[C@@H]3O[C@@H]5CO[C@@H](C)O[C@H]5[C@H](O)[C@H]3O)[C@H]3COC(=O)[C@H]23)OCO4)cc(OC)c1O [ETOPOSIDE]
- IC50 (HepG2): 34 µM
- IC50 [2]: 0.041 µM
